Compounds with a hit are over-represented: about 4.1% of the library has one in this group of screens.
UBC13 polyUb: inhibitors of human UBC13 polyubiquitin chain formation; inhibition, % at 20 µM; P61088; TR-FRET; 330,000 compounds, 0.47% hits; in the data active = inhibition above about 45%, passing the limit was not always enough
UPR CHOP act: apoptotic UPR (CHOP) activation; CHO-CHOP luciferase reporter, luminescence; percent of tunicamycin response over DMSO baseline; activation, % at 10 µM; 330,000 compounds, 0.34% hits; AID 449763;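 active = at 10 µM dose, activation of 40% or more, normalized to positive control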;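 note: 100% = tunicamycin at 10 µg/mL and 0% = DMSO alone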
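System: CHO CHOP reporter cells. Amount: 500 cells per well. Buffer or medium: F12 medium, 10% FBS. Compound dosing: one dose, 10 µM in 0.5% DMSO. Incubation: 6 h compound exposure at 37 °C after overnight seeding. Technique: Steady-Glo luciferase luminescence. Benchmarks: tunicamycin and DMSO controls.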
Mdm2 MdmX PPI: disrupts the human Mdm2-MdmX interaction | O15151+Q00987 | SaOS-2 split-luciferase Mdm2/MdmX complementation, luminescence | AID 485346 | 330,000 compounds, 3% hits | inhibition, % at 8 µM;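 active = inhibition of at least 50% at 8 µM in the primary screen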
UPR XBP1 act: activators of adaptive arm of unfolded protein response (XBP1). CHO-XBP1 luciferase reporter, IRE1-XBP1 UPR activation, luminescence; percent of tunicamycin response, DMSO as zero. AID 463104. 330,000 compounds, 0.33% hits. activation, % at 20 µM;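 active = versus positive control, 20 µM dose yields 30% or more activation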;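 note: 100% = tunicamycin at 10 µg/mL and 0% = DMSO only wells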
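Material: CHO cell line with stable XBP1 luciferase reporter; schedule: 16-18 h cell attachment at 37 °C, then 6 h compound exposure; signal: glow luminescence from Steady-Glo reagent; medium: serum-containing F12 medium, 10% FBS; benchmarks: tunicamycin 10 µg/mL and vehicle-only wells; read-out: percent activation relative to tunicamycin reference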
Apaf-1 inh: inhibitors of human Apaf-1 apoptosome; reconstituted apoptosome caspase-3 activity, DEVD-Rh110 fluorescence; inhibition, % at 20 µM; 330,000 compounds, 0.71% hits; AID 489030; active = inhibition of at least 40% at 20 µM;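 note: plate controls were DMSO wells for no effect and DEVD-CHO caspase inhibitor wells for full effect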
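System – cell-free apoptosome with Apaf-1, procaspase-3 and caspase-9 · Buffer or medium – pH 7.5 Hepes buffer with CHAPS, BSA, DTT · Also added – cytochrome c with DEVD-Rh110 · Times – 30 min compound preincubation, 50 min activation, room temperature · Technique – Rh110 fluorescence intensity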
Mdm2-MdmX conf: confirmation of human Mdm2/MdmX interaction inhibitors; Mdm2-MdmX binding, luminescent assay; inhibition, % at 8 µM; 10,000 compounds, 55% hits; shares compounds with Mdm2 MdmX PPI; in the data active = inhibition above about 40%
FLuc counter: counter-screen for Mdm2/MdmX inhibitors: full-length luciferase | shares compounds with Mdm2 MdmX PPI | SaOS-2 full-length luciferase counterscreen, luminescence | inhibition, % at 8 µM | 6,200 compounds, 77% hits;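 active = mean inhibition at 8 µM reaching about 37%, which flags the compound as non-specific, limit read from the data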;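 note: p53-null SaOS-2 cells with luciferase driven by a doxycycline-inducible promoter; compound on cells about two nights before reading with doxycycline added after day one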
The depositor's hits bear a star; . = no result given.

SMILES	UBC13 polyUb	UPR CHOP act	Mdm2 MdmX PPI	UPR XBP1 act	Apaf-1 inh	Mdm2-MdmX conf	FLuc counter
COc1ccc(-[n+]2c(-c3ccccc3)cc(-c3ccc(C)cc3)cc2-c2ccccc2)cc1	11	32	80*	-2	-1	91*	49*
COc1ccc2c(c1OC)CN1CCc3cc4c(cc3[C@H]1C2)OCO4	11	1	2	0	6	.	.
Cc1ccc(-c2cc(-c3ccccc3)cc(-c3ccccc3)[n+]2-c2ccc(C(=O)O)cc2)cc1	-3	0	1	1	-1	.	.
c1ccc2c(c1)OCC(C1=NCCN1)O2 (configuration not stated)	0	2	57*	-3	10	16	.
COc1cc2c(cc1OC)CN(c1ccc([N+](=O)[O-])c(C(F)(F)F)c1)CC2	5	5	59*	-1	30	-2	.
O=C(c1cn(Cc2ccccc2F)c2ncccc12)C(F)(F)F	3	-2	4	2	14	.	.
CN1OC[C@@H]2COc3ccc4ccccc4c3[C@@H]21	-3	2	8	-1	7	.	.
Cc1ncc(CN2CCCC(C(=O)c3sccc3C)C2)s1 (configuration not stated)	2	-1	2	-5	-8	.	.
Clc1ccc(CO/N=C(\Cn2ccnc2)c2ccc(Cl)cc2Cl)c(Cl)c1	51*	7	56*	-7	36	29	.
COc1ccc(NC(=O)c2cn(CCC#N)nc2-c2cccc(Br)c2)cc1	-1	2	3	1	9	.	.
CC12CC[C@H]3[C@@H](CCC4(O)C[C@H](O)CCC34/C=N/NC(=O)Cc3ccccc3)C1(O)CCC2C1=CC(=O)OC1 (some centres not stated)	-2	1	-36	2	-17	.	.
O=C(COc1ccc(Br)cc1)N1CCN(Cc2c[nH]c3ccccc23)CC1	10	23	21	12	18	.	.
CCOC(=O)C1(c2ccccc2)CCN(CCC(C#N)(c2ccccc2)c2ccccc2)CC1	6	1	63*	-7	16	32	.
C=C1C(=O)O[C@@H]2C[C@@H](C)[C@@H]3C4OC4C(=O)[C@@]3(C)[C@@H](O)[C@H]12 (some centres not stated)	-3	-5	101*	-8	-4	100*	5
O=c1[nH]c(O)c(N=Nc2ccc(SC(F)F)cc2)c(=O)[nH]1	-1	3	0	2	-10	.	.
COC(=O)C1=C(c2ccc(F)cc2OCc2ccccc2)C[C@@H]2CC[C@H]1N2C(=O)N1CCC(O)(c2ccc(Cl)cc2)CC1	-6	13	69*	6	29	29	.
CC(=O)c1c(C)n(Cc2ccccc2Cl)c2ccc(O)cc12	4	0	52*	0	4	38	110*
CC1CCC(C(C)C)C(OC(=O)Cn2c(COc3ccccc3)[n+](C)c3ccccc32)C1 (configuration not stated)	37	2	98*	23	20	96*	54*
C[C@H](NC(=O)N1C[C@H]2C[C@@H](C1)c1cccc(=O)n1C2)C(=O)Nc1ccccc1F	-6	-2	-23	3	-1	.	.
O=C(/C=C/c1c[nH]c2ccccc12)c1c(O)n(CCc2ccccc2)c(=O)[nH]c1=O	-36	-2	23	-4	-1	.	.
C=CCn1c(O)c(C(CC)=NCc2ccc3c(c2)OCO3)c(=O)[nH]c1=O	5	-1	55*	2	-6	5	.
C=C(C=O)CC1CC(O)[C@]2(C)OC3C[C@@H]4OC5C[C@]6(C)O[C@]7(C)CCC8OC9C[C@]%10(C)OC(/C(C)=C\CO)C(O)CC%10OC9CC(C)C8OC7CC6O[C@]5(C)C/C=C\C4OC3CC2O1 (some centres not stated)	-1	1	10	-2	-2	.	.
C=C1C(=O)[C@@]23C[C@H]4[C@@H]5[C@@]6(C)CCC[C@@]57[C@@H]2[C@@H](O)[C@@H]1C[C@H]3[C@H]7N4C6	-6	2	100*	-4	-4	90*	52*
C[C@H]1CCC[C@@H](O)CCC/C=C/c2cc(O)cc(O)c2C(=O)O1	12	1	40	-1	6	.	.
Cc1ccc2c(c1)C1CN(C)CCC1N2C(=O)Nc1cccc(C(F)(F)F)c1 (configuration not stated)	11	-1	55*	-4	17	37	65*
SMILES	UBC13 polyUb	UPR CHOP act	Mdm2 MdmX PPI	UPR XBP1 act	Apaf-1 inh	Mdm2-MdmX conf	FLuc counter
O=C1/C(=C\c2ccc(Cl)c(Cl)c2)N2CCC1CC2	1	0	24	0	-7	.	.
COC(=O)C1=C(c2cccc(C#N)c2)C[C@@H]2CC[C@H]1N2C(=O)NCCOc1ccc(OC)cc1	6	1	-8	2	2	.	.
O=C1CN=C(c2ccccc2)c2cc(Cl)ccc2N1	3	-1	7	-3	10	.	.
CC(C)(C)c1ccc(O)c(N=Cc2c(O)ccc3ccccc23)c1	-182	10	50*	-3	21	18	.
CC1=C2C(=O)C3C(CC=C4CC(O)CCC43C)C2CCC12OC1CC(C)CNC1C2C (configuration not stated)	6	2	24	-2	3	.	.
C[C@]12CC[C@H](O)C[C@H]1CC[C@@H]1[C@@H]2CC[C@]2(C)[C@@H](C3=CC(=O)OC3)CC[C@]12O	4	2	75*	-5	-8	73*	53*
COc1cc(C2c3cc4c(cc3CC3COC(=O)C32)OCO4)cc(OC)c1OC (configuration not stated)	11	-3	61*	14	0	54*	98*
CNc1ccc2oc(C[C@H]3O[C@@]4(CC[C@H]3C)O[C@H]([C@H](C)C(=O)c3ccc[nH]3)[C@H](C)C[C@H]4C)nc2c1C(=O)O	-4	7	100*	26	5	98*	52*
COC(=O)C1=C(c2ccc(-c3ccccc3)c(F)c2)C[C@@H]2CC[C@H]1N2C(=O)NCC1CC1	4	-1	27	-3	37	.	.
CN1C(=O)/C(=C/C=C/c2ccco2)C(=O)NC1=S	9	0	-14	1	19	.	.
C[C@]12CC[C@H]3C(CCC4(O)CC(O)CC[C@]34C=O)C1=CC[C@H]2c1ccc(=O)oc1 (some centres not stated)	-9	1	33	-3	4	.	.
CCCCn1c(=O)c(C(=O)Nc2ncccc2C)c(O)c2ccccc21	18	2	26	2	0	.	.
Cc1ccc2c(c1)C1CN(C)CCC1N2C(=O)c1ccc(Br)o1 (configuration not stated)	0	-1	17	4	10	.	.

Source: PubChem BioAssay
